A word on the IC50: it is the concentration at which inhibition is half-maximal. Lower therefore signals higher potency.

The source of these data is ChEMBL document CHEMBL1135489, “Structurally simple trichostatin A-like straight chain hydroxamates as potent histone deacetylase inhibitors” (J Med Chem, 2002).

For test [1], the system named is A549. The experiment in a line: Inhibitory concentration required to reduce A549 tumor cell growth by 50% in MTT assay. Format: functional, cell-based. Conditions: Homo sapiens. Put shortly:
(§1)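 Compound dilution series added to plated cells, 72 h at 37 °C, 5% CO2. MTT then added at 0.5 mg/mL final for 4 h. Solubilization buffer (50% DMF, 20% SDS, pH 4.7) added, incubated overnight, read at 570 with 630 reference. OD converted to cell number from each line's standard growth curve.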
A general note: Tetrazolium assays rely on reduction of a dye to a coloured formazan, in cell work by metabolically active cells.

The subject of test [2] is DU-145. Put plainly: Inhibitory concentration required to reduce DU145 tumor cell growth by 50% in MTT assay. It is filed as functional, cell-based. Conditions: Homo sapiens. Put shortly:
as §1

Test [3] deals with NCI-H446. Put plainly: Inhibitory concentration required to reduce H446 tumor cell growth by 50% in MTT assay. Format: functional, cell-based. The following applies: Homo sapiens. Put shortly:
as §1

Test [4] deals with HCT-116. The experiment in a line: Inhibitory concentration required to reduce HCT 116 tumor cell growth by 50% in MTT assay. Format: functional, cell-based. The following applies: Homo sapiens. Put shortly: as §1
For test [5], the system named is HMEC. The experiment in a line: Inhibitory concentration required to reduce normal human epithelial cell line (HMEC), growth by 50% in MTT assay. It is filed as functional, cell-based. Put shortly:
as §1

Test [6] relates to MCF7. Put plainly: Inhibitory concentration required to reduce MCF-7 tumor cell growth by 50% in MTT assay. It is filed as functional, cell-based. The following applies: Homo sapiens. Put shortly:
as §1

Test [7] has as its system MDA-MB-231. The experiment in a line: Inhibitory concentration required to reduce MDAmb 231 tumor cell growth by 50% in MTT assay. It is filed as functional, cell-based. Conditions: Homo sapiens. Put shortly: as §1
The test system of test [8] is SW48. Put plainly: Inhibitory concentration required to reduce SW48 tumor cell growth by 50% in MTT assay. It is filed as functional, cell-based. The following applies: Homo sapiens. Put shortly:
as §1

The test system of test [9] is T-24. The experiment in a line: Inhibitory concentration required to reduce T24 tumor cell growth by 50% in MTT assay. Format: functional, cell-based. Conditions: Homo sapiens. Put shortly: as §1
For test [10], the target named is Histone deacetylase 1 (Homo sapiens, UniProt Q13547). Put plainly: Inhibition against partially purified human histone deacetylase 1 (HDAC-1).
Sequence of Histone deacetylase 1 (Q13547 whole entry): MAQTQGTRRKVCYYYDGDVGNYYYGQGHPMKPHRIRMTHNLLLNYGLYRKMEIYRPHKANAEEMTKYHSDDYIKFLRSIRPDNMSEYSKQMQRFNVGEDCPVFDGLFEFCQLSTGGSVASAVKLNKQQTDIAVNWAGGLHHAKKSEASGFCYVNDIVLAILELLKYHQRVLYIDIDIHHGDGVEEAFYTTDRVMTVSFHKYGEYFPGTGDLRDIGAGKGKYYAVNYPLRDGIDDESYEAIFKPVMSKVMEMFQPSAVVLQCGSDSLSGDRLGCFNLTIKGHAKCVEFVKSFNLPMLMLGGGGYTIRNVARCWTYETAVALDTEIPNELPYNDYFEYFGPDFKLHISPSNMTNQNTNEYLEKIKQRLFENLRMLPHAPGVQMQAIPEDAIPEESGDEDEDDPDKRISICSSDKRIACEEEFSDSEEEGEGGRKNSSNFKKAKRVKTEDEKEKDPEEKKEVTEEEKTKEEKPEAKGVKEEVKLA

Take `CC(/C=C/C(=O)NO)=C\[C@@H](C)C(=O)c1ccc(N(C)C)cc1` [TRICHOSTATIN]: the IC50 in test [1] is 160 nM; in test [2], 200 nM; in [3], 80 nM; in test [4], less than 50 nM; in test [5], 1600 nM; in test [6], 100 nM. In addition, the results for the 50% inhibitory concentration (IC50) in test [7], in test [8] and in [9] were 90 nM, 100 nM and 150 nM, respectively.

As for `O=C(CCCCCCCc1ccc2ccccc2c1)NO`, 25 nM corresponded to half-maximal inhibition in test [10] (IC50).

For the compound `O=C(CCCCCCC(=O)c1ccc(N2CCN(c3ccccc3)CC2)cc1)NO`, the 50% inhibitory concentration (IC50) in test [1] was 5000 nM; in test [2], 5500 nM; in test [3], 1000 nM; in test [4], 4000 nM; in test [5] it was more than 20000 nM; in test [10] it was 4.5 nM. Further, the half-inhibitory concentration (IC50) in test [6] was 2000 nM; in test [7] it was 800 nM; in test [8] it was 2500 nM; in test [9], 7000 nM.

For the compound `O=C(CCCCCCC(=O)c1cccnc1)NO`, 153 nM corresponded to half-maximal inhibition in test [10] (IC50). This counts as sub-micromolar.

Compound `O=C(CCCCCCC(=O)c1ccc(C(F)(F)F)cc1)NO` gave a 50% inhibitory concentration (IC50) in test [10] of 45 nM. Against the preceding compound, the IC50 is about 3.4-fold lower.

`O=C(CCCCC/C=C/c1ccc2ccccc2c1)NO` had a concentration for half-maximal inhibition (IC50) in [10] of 6 nM.
